ChEMBL document CHEMBL2331225, “Structure-based design, synthesis and evaluation of novel anthra[1,2-d]imidazole-6,11-dione derivatives as telomerase inhibitors and potential for cancer polypharmacology” (Eur J Med Chem, 2013)
The source made the active and inactive calls. The rule behind the calls is not given here.

Assays:
[1] = target: T1, Telomerase reverse transcriptase (Homo sapiens, UniProt O14746); assay: Inhibition of TERT transcriptional activity in human H1299 cells assessed SEAP activity at 10 uM incubated for 24 hrs by SEAP assay; assay type: cell-based; parameters: scale not given: the % may be the effect or the level left
T1 sequence (O14746 whole entry): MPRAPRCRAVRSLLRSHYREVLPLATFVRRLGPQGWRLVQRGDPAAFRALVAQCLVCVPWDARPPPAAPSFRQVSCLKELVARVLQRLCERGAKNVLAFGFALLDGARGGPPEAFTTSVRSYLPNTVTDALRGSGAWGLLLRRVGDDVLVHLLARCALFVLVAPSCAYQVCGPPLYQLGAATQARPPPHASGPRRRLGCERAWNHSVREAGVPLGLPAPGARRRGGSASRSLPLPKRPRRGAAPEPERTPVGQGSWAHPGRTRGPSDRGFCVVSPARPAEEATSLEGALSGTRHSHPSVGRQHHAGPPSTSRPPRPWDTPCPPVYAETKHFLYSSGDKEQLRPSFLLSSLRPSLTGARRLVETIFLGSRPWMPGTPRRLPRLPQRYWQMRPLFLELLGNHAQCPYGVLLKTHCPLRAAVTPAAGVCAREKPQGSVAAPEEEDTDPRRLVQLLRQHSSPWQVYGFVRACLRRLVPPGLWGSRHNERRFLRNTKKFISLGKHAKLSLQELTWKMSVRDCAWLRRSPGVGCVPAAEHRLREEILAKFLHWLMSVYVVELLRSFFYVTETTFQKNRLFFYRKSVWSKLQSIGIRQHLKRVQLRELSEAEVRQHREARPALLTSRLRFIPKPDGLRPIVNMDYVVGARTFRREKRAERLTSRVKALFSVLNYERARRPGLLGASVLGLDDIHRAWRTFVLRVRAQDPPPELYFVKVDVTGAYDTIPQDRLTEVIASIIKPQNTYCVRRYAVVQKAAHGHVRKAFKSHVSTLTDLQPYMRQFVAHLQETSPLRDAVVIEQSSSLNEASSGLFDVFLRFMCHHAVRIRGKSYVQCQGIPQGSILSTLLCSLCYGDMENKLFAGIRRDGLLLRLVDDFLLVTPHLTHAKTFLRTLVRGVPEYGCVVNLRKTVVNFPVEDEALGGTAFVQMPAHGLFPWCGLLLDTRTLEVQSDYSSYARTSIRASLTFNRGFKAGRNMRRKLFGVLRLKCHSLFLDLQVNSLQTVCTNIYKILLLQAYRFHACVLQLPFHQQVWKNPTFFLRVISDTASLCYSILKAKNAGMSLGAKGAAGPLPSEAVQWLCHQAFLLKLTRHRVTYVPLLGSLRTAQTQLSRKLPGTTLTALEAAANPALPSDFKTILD
Outline: (§1)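 H1299 stable clones carry the hTERT promoter (−3338 to +1 bp) upstream of SEAP, introduced by electroporation and selected with G418. About 2 × 10³ cells per well were grown 24 h at 37 °C, given fresh medium, then drug for 24 h. Collected media were heated at 65 °C for 10 min, mixed with equal SEAP buffer (2 M diethanolamine, 1 mM MgCl₂, 20 mM L-homoarginine) and p-nitrophenyl phosphate at 12 mM final.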

[2] = Cytotoxicity against human H1299 cells assessed as cell viability at 100 uM after 48 hrs by MTT assay; assay type: functional; details: NCI-H1299, 48 h, read-out: Activity
Outline: (§2)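 H1299 cells at about 2 × 10³ per well were grown 24 h at 37 °C in 5% CO₂. Compounds were dissolved in DMSO just before use and diluted into complete medium. After 48 h exposure, MTT was added for 4 h at 37 °C, then lysis buffer (20% SDS, 50% DMF) for 16 h at 37 °C. Absorbance was read at 550 nm.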

[3] = Cytotoxicity against human H1299 cells assessed as cell viability at 10 uM after 48 hrs by MTT assay; assay type: functional; details: NCI-H1299, 48 h, read-out: Activity; outline: as §2
[4] = Cytotoxicity against human H1299 cells assessed as cell viability at 1 uM after 48 hrs by MTT assay; assay type: functional; details: NCI-H1299, 48 h, read-out: Activity; outline: as §2
[5] = target: T1, Telomerase reverse transcriptase; assay: Inhibition of TERT activity in human H1299 cells homogenates incubated for 5 mins at 100 uM by TRAP assay; assay type: cell-free
Outline: (§3)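 Telomerase-active extracts were prepared from H1299 cells, and lysate protein was measured against BSA standards. Compounds were tested in the TRAP assay, with RNase A-treated extracts as negative controls.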

[6] = Cytotoxicity against human H1299 cells expressing hTERT and SEAP after 48 hrs by MTT assay; assay type: cell-based; details: nci-h1299, 48 h
Outline: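 H1299 stably carrying P_hTERT-SEAP, about 2 × 10³ cells per well, were grown 24 h at 37 °C, washed with PBS and given fresh medium. Compounds were added at varying amounts for 48 h, and growth was measured by MTT read at 550 nm. Values come from three experiments, with untreated cells set as 100%.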

[7] = target: T1, Telomerase reverse transcriptase; assay: Inhibition of TERT transcriptional activity in human H1299 cells assessed SEAP activity at 1 uM incubated for 24 hrs by SEAP assay; assay type: cell-based; parameters: scale not given: the % may be the effect or the level left; outline: as §1
PC-3 [8] = assay: Growth inhibition of human PC3 cells after 48 hrs by SRB assay; assay type: functional, cell-based; details: PC-3, 48 h
Outline: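 PC-3 cells were seeded in medium with 5% FBS; after 24 h a plate was fixed with 10% TCA as T₀. Vehicle (0.1% DMSO) or compound was given for 48 h, then cells were TCA-fixed, stained with 0.4% SRB in 1% acetic acid, solubilized in 10 mM Trizma base and read at 515 nm. IC₅₀ is the concentration halving the protein increase seen in controls.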

IMR-90 = assay: Cytotoxicity against human IMR90 cells after 48 hrs by MTT assay; assay type: cell-based; details: IMR-90, 48 h
[9] = target: T1, Telomerase reverse transcriptase; assay: Inhibition of TERT transcriptional activity in human H1299 cells assessed SEAP activity at 100 uM incubated for 24 hrs by SEAP assay; assay type: cell-based; parameters: scale not given: the % may be the effect or the level left; outline: as §1
SNB-19 = assay: Cytotoxicity against human SNB19 cells assessed as cell growth level at 10 uM; assay type: functional
A498 = assay: Cytotoxicity against human A498 cells assessed as cell growth level at 10 uM; assay type: functional
[10] = Cytotoxicity against human EKVX cells assessed as cell growth level at 10 uM; assay type: functional
DU-145 = assay: Cytotoxicity against human DU145 cells assessed as cell growth level at 10 uM; assay type: functional
PC-3 [11] = assay: Cytotoxicity against human PC3 cells assessed as cell growth level at 10 uM; assay type: functional
MOLT-4 = assay: Cytotoxicity against human MOLT4 cells assessed as cell growth level at 10 uM; assay type: functional
COLO 205 = assay: Cytotoxicity against human COLO205 cells assessed as cell growth level at 10 uM; assay type: functional
[12] = target: DNA polymerase I, thermostable (Thermus aquaticus) (UniProt P19821); assay: Inhibition of Thermus aquaticus DNA polymerase compound after telomerase extension step and before PCR-amplification step during TRAP assay
Sequence of DNA polymerase I, thermostable (Thermus aquaticus) (P19821 whole entry): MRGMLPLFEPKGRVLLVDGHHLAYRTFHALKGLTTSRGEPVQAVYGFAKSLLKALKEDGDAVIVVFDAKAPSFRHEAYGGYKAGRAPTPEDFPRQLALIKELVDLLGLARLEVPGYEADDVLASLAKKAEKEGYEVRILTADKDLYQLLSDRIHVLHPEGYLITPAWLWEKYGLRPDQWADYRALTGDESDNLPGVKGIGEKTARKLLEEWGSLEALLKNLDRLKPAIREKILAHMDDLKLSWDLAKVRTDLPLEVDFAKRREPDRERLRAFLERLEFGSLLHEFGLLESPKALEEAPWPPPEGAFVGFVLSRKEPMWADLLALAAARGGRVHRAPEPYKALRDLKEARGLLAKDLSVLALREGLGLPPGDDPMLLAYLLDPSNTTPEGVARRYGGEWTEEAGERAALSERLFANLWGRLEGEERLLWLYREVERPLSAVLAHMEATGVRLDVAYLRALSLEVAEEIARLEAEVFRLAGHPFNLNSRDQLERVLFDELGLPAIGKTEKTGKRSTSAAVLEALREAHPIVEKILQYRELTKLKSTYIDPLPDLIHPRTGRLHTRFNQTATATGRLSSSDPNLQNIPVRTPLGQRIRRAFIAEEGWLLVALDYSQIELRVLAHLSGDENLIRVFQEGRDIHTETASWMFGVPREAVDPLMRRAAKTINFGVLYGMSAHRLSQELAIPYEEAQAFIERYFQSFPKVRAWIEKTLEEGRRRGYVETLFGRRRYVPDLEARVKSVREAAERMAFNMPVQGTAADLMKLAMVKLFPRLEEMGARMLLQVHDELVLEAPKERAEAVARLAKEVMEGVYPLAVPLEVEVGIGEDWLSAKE
Outline: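 TRAP-m variant: compounds were added after the telomerase extension step and before PCR amplification, using H1299 telomerase extracts, with RNase A-treated extracts as negative control.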

[13] = target: T1, Telomerase reverse transcriptase; assay: Inhibition of TERT activity in human H1299 cells homogenates incubated for 5 mins by TRAP assay; assay type: cell-free; outline: as §3
[14] = Cytotoxicity against human NCI-ADR-RES cells assessed as cell growth level at 10 uM; assay type: functional

inhibition [12]	IC50 [13]	SMILES	Activity [1]	viability at 100 µM [2]	viability at 10 µM [3]	viability at 1 µM [4]	TERT inhibition (active/not active) [5]	Activity [6]	Activity [7]	IC50 (PC-3 [8])	IC50 (IMR-90)	Activity [9]	Activity (SNB-19)	Activity (A498)	Activity [10]	Activity (DU-145)	Activity (PC-3 [11])	Activity (MOLT-4)	Activity (COLO 205)	Activity [14]
–	–	O=C1c2ccccc2C(=O)c2c1ccc1nc(CCN3CCN(Cc4ccccc4)CC3)[nH]c21	5%	6%	54%	96%	inactive	Non-toxic	73%	16 µM	100 µM	0%	–	–	–	–	–	–	–	–
–	–	O=C1c2ccccc2C(=O)c2c1ccc1nc(CN3CCN(c4ccccn4)CC3)[nH]c21	57%	20%	69%	91%	inactive	–	91%	> 30 µM	–	1%	81%	68.23%	63%	89.1%	81.46%	–	–	–
–	–	CCN(CC)Cc1nc2ccc3c(c2[nH]1)C(=O)c1ccccc1C3=O	32%	0%	55%	101%	inactive	–	91%	10.3 µM	–	0%	–	49.5%	–	–	73.54%	-9.43%	81%	–
inactive	> 10 µM	CCN1CCN(Cc2nc3ccc4c(c3[nH]2)C(=O)c2ccccc2C4=O)CC1	14%	0%	35%	86%	Active	–	92%	6.5 µM	–	0%	–	–	–	–	–	–	–	–
–	–	O=C1c2ccccc2C(=O)c2c1ccc1nc(CCN3CCN(c4ncccn4)CC3)[nH]c21	35%	0%	84%	91%	inactive	Non-toxic	83%	> 30 µM	100 µM	0%	–	–	–	–	–	–	–	–
–	–	O=C1c2ccccc2C(=O)c2c1ccc1nc(CN3CCN(c4ccccc4)CC3)[nH]c21	77%	18%	54%	90%	inactive	–	92%	> 30 µM	–	6%	–	75.09%	–	77.91%	90.69%	–	–	–
inactive	5 µM	O=C1c2ccccc2C(=O)c2c1ccc1nc(CN3CCC(CCCC4CCNCC4)CC3)[nH]c21	8%	0%	0%	97%	Active	–	96%	13.8 µM	–	3%	–	–	–	–	–	–	–	–
–	–	O=C1c2ccccc2C(=O)c2c1ccc1nc(CN3CCCCC3)[nH]c21	44%	20%	79%	111%	inactive	Non-toxic	76%	10.3 µM	100 µM	7%	–	61.84%	–	81.94%	74.9%	–	–	–
–	–	O=C1c2ccccc2C(=O)c2c1ccc1nc(CNCc3ccc(C(F)(F)F)cc3)[nH]c21	8%	0%	11%	74%	inactive	–	52%	7.6 µM	–	2%	–	–	–	–	–	–	–	–
–	–	C=CCN1CCN(Cc2nc3ccc4c(c3[nH]2)C(=O)c2ccccc2C4=O)CC1	17%	0%	45%	86%	inactive	–	87%	12.8 µM	–	0%	–	–	–	–	–	–	–	–
–	–	O=C1c2ccccc2C(=O)c2c1ccc1nc(CN3CCSC3)[nH]c21	86%	5%	76%	89%	inactive	–	106%	12.1 µM	–	12%	–	–	–	–	–	–	–	–
–	–	N#Cc1ccccc1N1CCN(Cc2nc3ccc4c(c3[nH]2)C(=O)c2ccccc2C4=O)CC1	57%	22%	62%	78%	inactive	–	106%	29 µM	–	6%	–	–	–	–	–	–	–	–
–	–	CN(CCc1ccccn1)Cc1nc2ccc3c(c2[nH]1)C(=O)c1ccccc1C3=O	51%	0%	99%	104%	inactive	–	96%	14.2 µM	–	0%	–	69.6%	–	99.83%	83.7%	–	–	–

SMILES	inhibition [12]	IC50 [13]	Activity [1]	viability at 100 µM [2]	viability at 10 µM [3]	viability at 1 µM [4]	TERT inhibition (active/not active) [5]	Activity [6]	Activity [7]	IC50 (PC-3 [8])	IC50 (IMR-90)	Activity [9]	Activity (SNB-19)	Activity (A498)	Activity [10]	Activity (DU-145)	Activity (PC-3 [11])	Activity (MOLT-4)	Activity (COLO 205)	Activity [14]
CN1CCN(Cc2nc3ccc4c(c3[nH]2)C(=O)c2ccccc2C4=O)CC1	inactive	> 10 µM	23%	0%	35%	87%	Active	–	106%	6.5 µM	–	6%	–	69.36%	–	–	60.08%	-13.44%	–	62.93%
